This is an account of results in ChEMBL document CHEMBL1141179 (J Med Chem, 2005).

Test [1] deals with Somatostatin receptor type 3 (Homo sapiens, UniProt P32745). Description: Inhibition of 125I-[Leu8,D-Trp22,Tyr25]SRIF-28 binding to human somatostatin receptor type 3. The gist of the method: (§1)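 Human sst2 or sst3 receptor stably expressed in CCL39 cells. 20 µm cryostat sections of cell membrane pellets were used for autoradiographic binding. IC50 (nM) came from competitive displacement. Values are mean ± SEM when N ≥ 3; otherwise mean with single values.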
Somatostatin receptor type 3, sequence (P32745 whole entry): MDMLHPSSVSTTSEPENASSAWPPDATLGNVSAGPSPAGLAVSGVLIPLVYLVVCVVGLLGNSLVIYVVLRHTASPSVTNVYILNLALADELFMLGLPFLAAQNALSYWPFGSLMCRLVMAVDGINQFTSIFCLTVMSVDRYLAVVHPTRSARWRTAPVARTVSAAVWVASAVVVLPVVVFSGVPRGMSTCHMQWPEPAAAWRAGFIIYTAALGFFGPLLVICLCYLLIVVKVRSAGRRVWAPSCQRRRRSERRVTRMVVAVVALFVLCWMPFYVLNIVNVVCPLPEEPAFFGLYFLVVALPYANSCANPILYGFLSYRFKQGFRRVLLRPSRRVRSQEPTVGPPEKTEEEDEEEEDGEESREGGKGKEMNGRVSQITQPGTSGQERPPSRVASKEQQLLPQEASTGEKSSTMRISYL

The target in test [2] is Somatostatin receptor type 5 (Homo sapiens, UniProt P35346). Description: Inhibition of 125I-[Leu8,D-Trp22,Tyr25]SRIF-28 binding to human somatostatin receptor type 5. In outline:
(§2)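 Human sst1 or sst5 receptor stably expressed in CHO-K1 cells. 20 µm cryostat sections of cell membrane pellets were used for receptor autoradiography. IC50 (nM) came from competitive radioligand displacement. Values are mean ± SEM when N ≥ 3; otherwise mean with single values.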

In test [3] the target is Somatostatin receptor type 2 (Homo sapiens, UniProt P30874). As to the kind of experiment: Inhibition of 125I-[Leu8,D-Trp22,Tyr25]SRIF-28 binding to human somatostatin receptor type 2. The gist of the method:
as §1

The target in test [4] is Somatostatin receptor type 4 (Homo sapiens, UniProt P31391). Description: Inhibition of 125I-[Leu8,D-Trp22,Tyr25]SRIF-28 binding to human somatostatin receptor type 4.
Somatostatin receptor type 4, sequence (P31391 whole entry): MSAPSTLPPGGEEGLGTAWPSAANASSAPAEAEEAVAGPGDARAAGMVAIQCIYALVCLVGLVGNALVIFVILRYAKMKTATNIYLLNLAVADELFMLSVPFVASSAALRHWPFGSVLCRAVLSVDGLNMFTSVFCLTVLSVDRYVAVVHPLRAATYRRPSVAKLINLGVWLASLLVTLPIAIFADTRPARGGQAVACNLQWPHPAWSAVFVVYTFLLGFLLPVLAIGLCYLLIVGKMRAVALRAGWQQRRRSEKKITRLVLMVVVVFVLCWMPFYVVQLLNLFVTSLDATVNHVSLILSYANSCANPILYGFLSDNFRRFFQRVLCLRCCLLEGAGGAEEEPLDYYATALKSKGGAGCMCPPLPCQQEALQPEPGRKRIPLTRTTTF
For test [5], the target named is Somatostatin receptor type 1 (Homo sapiens, UniProt P30872). Description: Inhibition of 125I-[Leu8,D-Trp22,Tyr25]SRIF-28 binding to human somatostatin receptor type 1. The gist of the method: as §2
Somatostatin receptor type 1, sequence (P30872 whole entry): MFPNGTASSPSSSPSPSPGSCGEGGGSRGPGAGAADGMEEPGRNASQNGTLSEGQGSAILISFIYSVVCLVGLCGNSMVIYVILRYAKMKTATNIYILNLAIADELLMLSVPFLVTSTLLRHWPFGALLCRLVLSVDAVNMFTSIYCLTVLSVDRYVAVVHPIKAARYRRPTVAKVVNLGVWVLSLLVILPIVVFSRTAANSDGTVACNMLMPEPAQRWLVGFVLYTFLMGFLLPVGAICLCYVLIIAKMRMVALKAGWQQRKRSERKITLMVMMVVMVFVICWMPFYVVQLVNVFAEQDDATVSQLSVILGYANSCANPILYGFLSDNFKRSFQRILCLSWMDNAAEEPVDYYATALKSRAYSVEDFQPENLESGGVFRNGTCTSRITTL

Somatostatin receptor type 5, sequence (P35346 whole entry): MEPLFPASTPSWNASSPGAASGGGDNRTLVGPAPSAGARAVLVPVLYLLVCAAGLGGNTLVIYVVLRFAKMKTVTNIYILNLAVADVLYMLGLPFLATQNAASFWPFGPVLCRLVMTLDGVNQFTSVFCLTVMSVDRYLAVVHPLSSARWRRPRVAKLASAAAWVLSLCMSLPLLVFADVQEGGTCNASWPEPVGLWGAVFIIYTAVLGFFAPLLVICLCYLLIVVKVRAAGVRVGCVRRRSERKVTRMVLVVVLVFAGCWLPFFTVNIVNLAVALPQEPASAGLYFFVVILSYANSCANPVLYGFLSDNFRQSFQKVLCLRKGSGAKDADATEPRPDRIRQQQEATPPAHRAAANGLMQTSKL
Somatostatin receptor type 2, sequence (P30874 whole entry): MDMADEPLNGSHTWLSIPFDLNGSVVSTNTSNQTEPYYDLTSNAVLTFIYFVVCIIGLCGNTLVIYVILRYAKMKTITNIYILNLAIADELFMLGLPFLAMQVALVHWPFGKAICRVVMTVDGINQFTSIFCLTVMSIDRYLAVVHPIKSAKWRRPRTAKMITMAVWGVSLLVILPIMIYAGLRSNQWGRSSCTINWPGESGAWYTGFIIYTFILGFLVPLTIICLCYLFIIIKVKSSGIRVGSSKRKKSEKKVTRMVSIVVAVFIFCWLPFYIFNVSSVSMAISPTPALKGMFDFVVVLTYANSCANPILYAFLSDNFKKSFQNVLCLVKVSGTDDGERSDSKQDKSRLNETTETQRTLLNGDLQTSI

Turning to `CC(C)NCc1ccc(C[C@@H]2NC(=O)[C@@H](Cc3c[nH]c4ccccc34)NC(=O)[C@H](Cc3ccccc3)NC(=O)[C@@H]3CCC(=O)NCCCC[C@H](NC(=O)[C@H]([C@@H](C)O)NC2=O)C(=O)N[C@@H]([C@@H](C)O)C(=O)N[C@@H](CO)C(=O)N[C@H](C(=O)O)CSSC[C@H](NC(=O)[C@@H](N)Cc2ccc(O)cc2)C(=O)N[C@@H](CCCCN)C(=O)N3)cc1`, the IC50 in test [1], in test [2], in test [3], in test [4] and in test [5] was greater than 1000 nM in each case.
`C[C@@H](O)[C@@H]1NC(=O)[C@H](CCCCN)NC(=O)[C@@H](Cc2c[nH]c3ccccc23)NC(=O)[C@H](Cc2ccccc2)NC(=O)[C@H](Cc2ccccc2)NC(=O)[C@H](CCCCN)NC(=O)[C@@H](N)CSSC[C@@H](C(=O)O)NC(=O)[C@H](Cc2ccccc2)NC1=O`: the IC50 in test [1] turned out to be 39 nM; in test [2] it was 13 nM; in test [3] it was 15 nM; in test [4], 0.6 nM; in test [5] it was 5.3 nM.
For `CC(C)NCc1ccc(C[C@@H]2NC(=O)[C@@H](Cc3c[nH]c4ccccc34)NC(=O)[C@H](Cc3ccccc3)NC(=O)[C@@H]3CC(=O)NC[C@H](NC(=O)[C@H](Cc4ccccc4)NC(=O)[C@H]([C@@H](C)O)NC2=O)C(=O)N[C@@H](CO)C(=O)N[C@H](C(=O)O)CSSC[C@H](NC(=O)[C@@H](N)Cc2ccc(O)cc2)C(=O)N[C@@H](CCCCN)C(=O)N3)cc1`, the IC50 in test [1], in test [2], in test [3], in test [4] and in test [5] was greater than 1000 nM in each case.
As for `CC(C)NCc1ccc(C[C@@H]2NC(=O)[C@@H](Cc3c[nH]c4ccccc34)NC(=O)[C@H](Cc3ccccc3)NC(=O)[C@@H]3CCC(=O)NCC[C@H](NC(=O)[C@H](Cc4ccccc4)NC(=O)[C@H]([C@@H](C)O)NC2=O)C(=O)N[C@@H](CO)C(=O)N[C@H](C(=O)O)CSSC[C@H](NC(=O)[C@@H](N)Cc2ccc(O)cc2)C(=O)N[C@@H](CCCCN)C(=O)N3)cc1`, the IC50 in test [1] was greater than 1000 nM; in test [2], greater than 1000 nM; in test [3], greater than 1000 nM; in test [4], greater than 1000 nM; in test [5], 104 nM.
Consider `C[C@@H](O)[C@@H]1NC(=O)[C@H](CCCCN)NC(=O)[C@@H](Cc2c[nH]c3ccccc23)NC(=O)[C@H](Cc2ccccc2)NC(=O)[C@H](Cc2ccccc2)NC(=O)[C@H](CC(N)=O)NC(=O)[C@@H](N)CSSC[C@@H](C(=O)O)NC(=O)[C@H](Cc2ccccc2)NC1=O`, for which the IC50 in test [1] was determined as 189 nM; in test [2] it was 31 nM; in test [3], 95 nM; in test [4] it was 1.2 nM; in test [5], 59 nM.
For `C[C@@H](O)[C@@H]1NC(=O)[C@H](CCCCN)NC(=O)[C@@H](Cc2c[nH]c3ccccc23)NC(=O)[C@H](Cc2ccccc2)NC(=O)[C@@H](N)CSSC[C@@H](C(=O)O)NC(=O)[C@H](Cc2ccccc2)NC1=O`, the IC50 in test [1] was greater than 1000 nM; in test [2], greater than 1000 nM; in test [3], 531 nM; in test [4], 229 nM; in test [5], greater than 1000 nM.
Take `C[C@@H](O)[C@@H]1NC(=O)[C@H](CCCCN)NC(=O)[C@@H](Cc2c[nH]c3ccccc23)NC(=O)[C@H](Cc2ccccc2)NC(=O)[C@H](Cc2ccccc2)NC(=O)[C@@H](N)CSSC[C@@H](C(=O)O)NC1=O`: the IC50 in test [1] was greater than 1000 nM; in test [2], greater than 1000 nM; in test [3] it was 598 nM; in test [4], greater than 1000 nM; in test [5] it was greater than 1000 nM.
For the compound `C[C@@H](O)[C@@H]1NC(=O)[C@H](Cc2ccccc2)NC(=O)[C@H]([C@@H](C)O)NC(=O)[C@H](CCCCN)NC(=O)[C@@H](Cc2c[nH]c3ccccc23)NC(=O)[C@H](Cc2ccccc2)NC(=O)[C@H](Cc2ccccc2)NC(=O)[C@@H](N)CSSC[C@@H](C(=O)O)NC1=O`, the IC50 is 52 nM in test [1]; 43 nM in test [2]; 1.9 nM in test [3]; 1 nM in test [4]; 197 nM in test [5].
On to `C[C@@H](O)[C@@H]1NC(=O)[C@H](Cc2ccccc2)NC(=O)[C@H]([C@@H](C)O)NC(=O)[C@H](CCCCN)NC(=O)[C@@H](Cc2c[nH]c3ccccc23)NC(=O)[C@H](Cc2ccccc2)NC(=O)[C@H](Cc2ccccc2)NC(=O)[C@H](CC(N)=O)NC(=O)[C@@H](N)CSSC[C@@H](C(=O)O)NC1=O`, for which the IC50 in test [1] is 11 nM; in test [2] it was 9.5 nM; in test [3], 5 nM; in test [4] it was 1.4 nM; in test [5], 112 nM.
On the same counts, the results for `CC(C)NCc1ccc(C[C@@H]2NC(=O)[C@@H](Cc3c[nH]c4ccccc34)NC(=O)[C@H](Cc3ccccc3)NC(=O)[C@@H]3CCC(=O)NCC[C@H](NC(=O)[C@H]([C@@H](C)O)NC2=O)C(=O)N[C@@H]([C@@H](C)O)C(=O)N[C@@H](CO)C(=O)N[C@H](C(=O)O)CSSC[C@H](NC(=O)[C@@H](N)Cc2ccc(O)cc2)C(=O)N[C@@H](CCCCN)C(=O)N3)cc1` are greater than 1000 nM, greater than 1000 nM, greater than 1000 nM, greater than 1000 nM and 597 nM.
With `C[C@@H](O)[C@@H]1NC(=O)[C@H](Cc2ccccc2)NC(=O)[C@H]([C@@H](C)O)NC(=O)[C@H](CCCCN)NC(=O)[C@@H](Cc2c[nH]c3ccccc23)NC(=O)[C@H](Cc2ccccc2)NC(=O)[C@H](Cc2ccccc2)NC(=O)[C@@H](N)CSSC[C@@H](C(=O)O)NC(=O)[C@H](CO)NC1=O`, the IC50 in test [1] stood at 222 nM; in test [2] it was 8.6 nM; in test [3] it was 28 nM; in test [4] it was 3.3 nM; in test [5] it was 79 nM.
On the same counts, the results for `CC(C)NCc1ccc(C[C@@H]2NC(=O)[C@@H](Cc3c[nH]c4ccccc34)NC(=O)[C@H](Cc3ccccc3)NC(=O)[C@H]3CCC(=O)NCC[C@@H](NC(=O)[C@H]([C@@H](C)O)NC2=O)C(=O)N[C@@H]([C@@H](C)O)C(=O)N[C@@H](CO)C(=O)N[C@H](C(=O)O)CSSC[C@H](NC(=O)[C@@H](N)Cc2ccc(O)cc2)C(=O)N[C@@H](CCCCN)C(=O)N3)cc1` are greater than 1000 nM, greater than 1000 nM, greater than 1000 nM, greater than 1000 nM and greater than 1000 nM.
The matching figures for `NCCCC[C@@H]1NC(=O)[C@@H](Cc2c[nH]c3ccccc23)NC(=O)[C@H](Cc2ccccc2)NC(=O)[C@H](Cc2ccccc2)NC(=O)[C@@H](N)CSSC[C@@H](C(=O)O)NC(=O)[C@H](Cc2ccccc2)NC1=O`: 905 nM, greater than 1000 nM, greater than 1000 nM, 786 nM and greater than 1000 nM.
For `CC(C)NCc1ccc(C[C@@H]2NC(=O)[C@@H](Cc3c[nH]c4ccccc34)NC(=O)[C@H](Cc3ccccc3)NC(=O)[C@@H]3CCC(=O)NCCCC[C@H](NC(=O)[C@H](Cc4ccccc4)NC(=O)[C@H]([C@@H](C)O)NC2=O)C(=O)N[C@@H](CO)C(=O)N[C@H](C(=O)O)CSSC[C@H](NC(=O)[C@@H](N)Cc2ccc(O)cc2)C(=O)N[C@@H](CCCCN)C(=O)N3)cc1`, the IC50 in test [1] is greater than 1000 nM; in test [2] it was greater than 1000 nM; in test [3] it was greater than 1000 nM; in test [4], greater than 1000 nM; in test [5], 208 nM.
